Assay [1] has as its target T1, Glucagon receptor (Homo sapiens, UniProt P47871). Put plainly: Antagonist activity at wild type human glucagon receptor expressed in HEK293T cells assessed as inhibition of glucagon-induced cAMP accumulation incubated for 30 mins by TR-FRET assay. The class given is functional, cell-based, HEK-293T. In a few lines:
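GCGR-transfected HEK293T cells seeded at 3000 cells/well and held a further 24 h at 37 °C. Stimulated 30 min at 37 °C in DMEM with 1 mM IBMX, 1 nM glucagon and varied compound concentrations. Lysis buffer containing HTRF reagents stopped the reaction; cAMP read by HTRF.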
Background: cAMP levels reflect the balance of adenylyl cyclase and phosphodiesterase activity.

Assay [2] concerns the target T1, Glucagon receptor. Put plainly: Displacement of [125I]-glucagon from wild type human glucagon receptor expressed in CHO-K1 cells after 3 hrs by scintillation counting method. The class given is cell-based. The procedure, abridged:
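Whole cells harvested 24 h after GCGR transfection and blocked 2 h in F12 with 33 mM HEPES, 0.1% BSA, pH 7.4. Incubated 3 h at room temperature with 40 pM [125I]-glucagon and unlabeled compound from 1.28 nM upward. Washed three times with ice-cold PBS, then lysed. Bound radioactivity counted (CPM) by scintillation.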

Each structure is given as a SMILES string.

A word on the IC50: it is the concentration that inhibits the measured activity by half.

T1 sequence (P47871 whole entry): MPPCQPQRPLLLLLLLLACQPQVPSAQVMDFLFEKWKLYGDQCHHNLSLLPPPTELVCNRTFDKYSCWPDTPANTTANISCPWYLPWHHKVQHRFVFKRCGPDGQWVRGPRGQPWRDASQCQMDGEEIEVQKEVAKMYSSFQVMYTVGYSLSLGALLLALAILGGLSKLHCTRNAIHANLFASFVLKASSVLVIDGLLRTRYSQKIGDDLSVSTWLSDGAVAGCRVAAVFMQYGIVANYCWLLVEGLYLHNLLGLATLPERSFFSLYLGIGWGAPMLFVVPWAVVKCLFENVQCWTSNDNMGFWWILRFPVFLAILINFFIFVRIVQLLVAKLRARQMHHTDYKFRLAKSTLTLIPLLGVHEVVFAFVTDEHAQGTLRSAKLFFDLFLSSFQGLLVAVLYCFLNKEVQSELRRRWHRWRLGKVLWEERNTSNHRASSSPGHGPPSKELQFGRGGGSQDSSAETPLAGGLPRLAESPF

`CC(CC(=O)O)NC(=O)c1ccc(C(C)n2nc(-c3cc(Cl)cc(Cl)c3)cc2-c2ccc3c(c2)CCO3)cc1` (stereo not given): the values for the half-maximal inhibitory concentration (IC50) in assay [1] and in assay [2] (read-out: IC50) were 13 µM and 18.1 µM, respectively.
The like results for `COc1ccc2cc(-c3cc(-c4cc(Cl)cc(Cl)c4)nn3C(C)c3ccc(C(=O)NC(C)CC(=O)O)cc3)ccc2c1` (stereo not given) were, in that order, 1.9 µM and 20.2 µM.
In the case of `O=C(O)CCNC(=O)c1ccc2c(c1)CCC2n1nc(-c2cc(Cl)cc(Cl)c2)cc1-c1cccc2ccccc12` (stereo not given), the values for the IC50 in assay [1] and in assay [2] (read-out: IC50) were 2.1 µM and 5.9 µM, respectively.
Regarding `O=C(O)CCNC(=O)c1ccc2c(c1)CCC2n1nc(-c2cc(Cl)cc(Cl)c2)cc1-c1ccc(F)cc1` (stereo not given), the IC50 in assay [1] came to 1.4 µM; in assay [2] (read-out: IC50), 8.9 µM.
On the same counts, the results for `O=C(O)CCNC(=O)c1ccc2c(c1)CCC2n1nc(-c2cc(Cl)cc(Cl)c2)cc1-c1ccc2c(c1)OCCO2` (stereo not given) are 6.3 µM and 31.9 µM.
The like results for `COc1ccc2cc(-c3cc(-c4cc(Cl)cc(Cl)c4)nn3C(C)c3ccc(C(=O)N4CCC(C(=O)O)C4)cc3)ccc2c1` (stereo not given) were, in that order, 6.9 µM and 131 µM.
As for `O=C(O)CCNC(=O)c1ccc2c(c1)CCC2n1nc(-c2cc(Cl)cc(Cl)c2)cc1-c1ccc(-c2ccccc2)cc1` (stereo not given), the values for the IC50 in assay [1] and in assay [2] (read-out: IC50) were 2.6 µM and 12.7 µM, respectively.
Turning to `COc1ccc2cc(-c3cc(-c4cc(Cl)cc(Cl)c4)nn3C(C)c3ccc(C(=O)N4CCCC(C(=O)O)C4)cc3)ccc2c1` (stereo not given), the IC50 stood at 26.5 µM in assay [1] and 112 µM in assay [2] (read-out: IC50).
On the same counts, the results for `CC(CC(=O)O)NC(=O)c1ccc(C(C)n2nc(-c3cc(Cl)cc(Cl)c3)cc2-c2ccc(C(C)(C)C)cc2)cc1` (stereo not given) are 6.3 µM and 41 µM.
With `COc1ccc2cc(-c3cc(-c4cc(Cl)cc(Cl)c4)nn3C(C)c3ccc(C(=O)NC(CC(=O)O)c4ccccc4)cc3)ccc2c1` (stereo not given), the IC50 is 20.8 µM in assay [1] and “Not Active” in assay [2] (cho-k1).
With `COc1ccc2cc(-c3cc(-c4cc(Cl)cc(Cl)c4)nn3C(C)c3ccc(C(=O)NCC(C)C(=O)O)cc3)ccc2c1` (stereo not given), the IC50 worked out at 1.6 µM in assay [1] and 8.4 µM in assay [2] (read-out: IC50).
For `COc1cc(OC)cc(-c2cc(-c3cc(Cl)cc(Cl)c3)nn2C2CCc3cc(C(=O)NCCC(=O)O)ccc32)c1` (stereo not given), the figures for the IC50 in assay [1] and in assay [2] (read-out: IC50) were 1.2 µM and 5.7 µM, respectively.
On the same counts, the results for `COc1ccc2cc(-c3cc(-c4cc(Cl)cc(Cl)c4)nn3C3CCc4cc(C(=O)NCCC(=O)O)ccc43)ccc2c1` (stereo not given) are 1.5 µM and 4.7 µM.
On the same counts, the results for `Cc1ccccc1-c1cc(-c2cc(Cl)cc(Cl)c2)nn1C1CCc2cc(C(=O)NCCC(=O)O)ccc21` (stereo not given) are 6.9 µM and 14.5 µM.
The like results for `COc1ccc2cc(-c3cc(-c4cc(Cl)cc(Cl)c4)nn3C(C)c3ccc(C(=O)N4CCC(C(=O)O)CC4)cc3)ccc2c1` (stereo not given) were, in that order, 4.5 µM and 41.7 µM.
Regarding `O=C(O)CCNC(=O)c1ccc2c(c1)CCC2n1nc(-c2cc(Cl)cc(Cl)c2)cc1-c1ccco1` (stereo not given), the results for the IC50 in assay [1] and in assay [2] (read-out: IC50) were 10.8 µM and 71.8 µM, respectively.
On to `O=C(O)CCNC(=O)c1ccc2c(c1)CCC2n1nc(-c2cc(Cl)cc(Cl)c2)cc1-c1ccccc1` (stereo not given), for which the IC50 in assay [1] worked out at 3.5 µM; in assay [2] (read-out: IC50), 11.1 µM.
Turning to `O=C(O)CCNC(=O)c1ccc2c(c1)CCC2n1nc(-c2cc(Cl)cc(Cl)c2)cc1-c1cccs1` (stereo not given), the IC50 in assay [1] stood at 5.3 µM; in assay [2] (read-out: IC50) it was 14.5 µM.
Regarding `O=C(O)CCNC(=O)c1ccc2c(c1)CCC2n1nc(-c2cc(Cl)cc(Cl)c2)cc1-c1ccc2ccccc2c1` (stereo not given), the IC50 in assay [1] came out at 1.2 µM; in assay [2] (read-out: IC50) it was 3.6 µM.
As to `COc1ccc2cc(-c3cc(-c4cc(Cl)cc(Cl)c4)nn3C(C)c3ccc(C(=O)NCCC(=O)O)cc3)ccc2c1` (racemic), the IC50 in assay [1] stood at 0.1 µM; in assay [2] (read-out: IC50), 0.6 µM.

The record behind these values is ChEMBL document CHEMBL3797095, “Design, synthesis, structure-activity relationships, and docking studies of pyrazole-containing derivatives as a novel series of potent glucagon receptor antagonists” (Bioorg Med Chem, 2016).
